Data on two molecules can be found in ChEMBL document CHEMBL3792300, “Tuning Side Arm Electronics in Unsymmetrical Cyclotriazadisulfonamide (CADA) Endoplasmic Reticulum (ER) Translocation Inhibitors to Improve their Human Cluster of Differentiation 4 (CD4) Receptor Down-Modulating Potencies” (J Med Chem, 2016).

Series [1] in a line: Binding affinity to human CD4 signal peptide expressed in CHO cells assessed as down-modulation of YFP-fused CD4 expression after 24 hrs by flow cytometric analysis. It is filed as cell-based. An outline of the steps: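 CHO cells stably expressing human CD4 fused C-terminally to YFP, treated 24 h at 37 °C with 1:5 serial dilutions. Washed, fixed in 1% formaldehyde, flow cytometry with 488 nm excitation and YFP in FL-1. YFP median fluorescence as % of untreated cells after subtracting non-transfected background. IC50 = 50% decrease; mean ± SD, n ≥ 3.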

Another series has as its system MT4. In words: Cytotoxicity against human MT4 cells after 48 hrs by MTS/PES method. Format: cell-based. The note with it: mt4, 48 h. An outline of the steps: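 MT-4 cells at 10⁴ per well in DMEM with 10% FBS and 10 mM HEPES, incubated with compounds 48 h at 37 °C. Viability by MTS/PES; CC50 taken as the concentration reducing viability by 50%.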
Another series concerns CHO. In words: Binding affinity to human CD4 signal peptide expressed in CHO cells assessed as down-modulation of YFP-fused CD4 expression at 50 uM after 24 hrs by flow cytometric analysis. Format: cell-based. An outline of the steps: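 Stably CD4-YFP-expressing CHO cells, 24 h at 37 °C, 50 μM as the highest concentration tested. Washed, fixed in 1% formaldehyde, YFP read by flow cytometry (488 nm, FL-1). Median fluorescence versus untreated cells, background of non-transfected cells subtracted. Given as % CD4 down-modulation at 50 μM.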
On the technique in general: In flow cytometry, cells or beads pass a laser one at a time.

For series [2], the system named is Human immunodeficiency virus 1. In words: Antiviral activity against CXCR4 using HIV-1 NL4.3 infected in human MT4 cells assessed as reduction of viral replication preincubated for 15 mins with cells followed by viral infection measured after 4 days by MTS/PES method. The note with it: Human immunodeficiency virus 1, NL4.3, MT4. Format: functional, organism-based. In short, it runs like this: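 MT-4 T cells at 3.75×10⁵ cells/mL in RPMI 1640 with 10% FBS and 2 mM L-glutamine, exposed to compounds for 15 min, then infected with HIV-1 NL4.3 (30 pg/well) at 37 °C. After 4 days, viability by MTS/PES absorbance at 490 and 700 nm, used to derive IC50 for viral replication. Mean ± SD, n = 2 or 3.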

By IC50 is commonly meant the concentration that inhibits the measured activity by half. Usually CC50 stands for the concentration at which the toxic effect on the cells reaches its halfway point. Low readings indicate harm at low concentration, high ones better tolerance by the cells. In the case of `C=C1CNCCCN(Cc2ccccc2)CCCN(S(=O)(=O)c2ccc(C)cc2)C1`, the half-maximal inhibitory concentration (IC50) in series [1] is more than 50 µM. The molecule further displayed a CC50 in the series with MT4 of more than 150 µM. Further, the Activity in the series on CHO was 20%.

`C=C1CN(C(=O)c2ccc([N+](=O)[O-])cc2)CCCN(Cc2ccccc2)CCCN(S(=O)(=O)c2ccc(C)cc2)C1`: the 50% inhibitory concentration (IC50) in series [1] and in series [2] was more than 50 µM in each case. In addition, the half-maximal cytotoxic concentration (CC50) in the series with MT4 is more than 150 µM. The Activity in the series with CHO was 39%.
